Tests used:
[1] = Cytotoxicity against human KB cells assessed as cell viability at 10 ug/ml; format: cell-based; settings: read-out: Activity
[2] = Cytotoxicity against human KB cells assessed as cell viability at 10 uM after 72 hrs by SRB method relative to control; format: cell-based; settings: read-out: Activity
[3] = Cytotoxicity against human KBVIN cells assessed as cell viability at 10 ug/ml; format: cell-based; settings: read-out: Activity
[4] = Cytotoxicity against human DU145 cells assessed as cell viability at 10 ug/ml; format: cell-based, DU-145; settings: read-out: Activity
[5] = Cytotoxicity against human KBVIN cells assessed as cell viability at 10 uM after 72 hrs by SRB method relative to control; format: cell-based; settings: read-out: Activity
[6] = Cytotoxicity against human A549 cells assessed as cell viability at 10 ug/ml; format: cell-based; settings: read-out: Activity
[7] = tested on: KB; assay: Potentiation of paclitaxel-mediated cytotoxicity against human KB cells assessed as cell viability at 10 uM after 72 hrs by SRB method relative to control; format: functional; settings: read-out: Activity
[8] = Potentiation of paclitaxel-mediated cytotoxicity against human KBVIN cells assessed as cell viability at 10 uM after 72 hrs by SRB method relative to control; format: functional; settings: read-out: Activity
[9] = tested on: KBVIN; settings: Homo sapiens
[10] = Potentiation of vincristine-mediated cytotoxicity against human KBVIN cells assessed as reduction in vincristine IC50 at 10 uM after 72 hrs by SRB method relative to control; format: functional
How it was run: (§1)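 IC50 of paclitaxel, vincristine or doxorubicin measured in KBvin cells with and without 10 μM compound; reversal fold = IC50 (drug alone)/IC50 (drug + compound); mean ± SD of three independent experiments; verapamil as reference.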

[11] = Potentiation of doxorubicin-mediated cytotoxicity against human KBVIN cells assessed as reduction in doxorubicin IC50 at 10 uM after 72 hrs by SRB method relative to control; format: functional; how it was run: as §1
[12] = Potentiation of paclitaxel-mediated cytotoxicity against human KBVIN cells assessed as reduction in paclitaxel IC50 at 10 uM after 72 hrs by SRB method relative to control; format: functional; how it was run: as §1
[13] = target: Multidrug resistance-associated protein 1 (Homo sapiens, UniProt P33527); assay: Inhibition of MRP-mediated Fluo3 efflux in human KBVIN cells at 10 uM incubated for 1 hr prior to Fluo3-addition measured after 2 hrs by fluorescence microscopic analysis; format: cell-based
Multidrug resistance-associated protein 1, sequence (P33527 whole entry): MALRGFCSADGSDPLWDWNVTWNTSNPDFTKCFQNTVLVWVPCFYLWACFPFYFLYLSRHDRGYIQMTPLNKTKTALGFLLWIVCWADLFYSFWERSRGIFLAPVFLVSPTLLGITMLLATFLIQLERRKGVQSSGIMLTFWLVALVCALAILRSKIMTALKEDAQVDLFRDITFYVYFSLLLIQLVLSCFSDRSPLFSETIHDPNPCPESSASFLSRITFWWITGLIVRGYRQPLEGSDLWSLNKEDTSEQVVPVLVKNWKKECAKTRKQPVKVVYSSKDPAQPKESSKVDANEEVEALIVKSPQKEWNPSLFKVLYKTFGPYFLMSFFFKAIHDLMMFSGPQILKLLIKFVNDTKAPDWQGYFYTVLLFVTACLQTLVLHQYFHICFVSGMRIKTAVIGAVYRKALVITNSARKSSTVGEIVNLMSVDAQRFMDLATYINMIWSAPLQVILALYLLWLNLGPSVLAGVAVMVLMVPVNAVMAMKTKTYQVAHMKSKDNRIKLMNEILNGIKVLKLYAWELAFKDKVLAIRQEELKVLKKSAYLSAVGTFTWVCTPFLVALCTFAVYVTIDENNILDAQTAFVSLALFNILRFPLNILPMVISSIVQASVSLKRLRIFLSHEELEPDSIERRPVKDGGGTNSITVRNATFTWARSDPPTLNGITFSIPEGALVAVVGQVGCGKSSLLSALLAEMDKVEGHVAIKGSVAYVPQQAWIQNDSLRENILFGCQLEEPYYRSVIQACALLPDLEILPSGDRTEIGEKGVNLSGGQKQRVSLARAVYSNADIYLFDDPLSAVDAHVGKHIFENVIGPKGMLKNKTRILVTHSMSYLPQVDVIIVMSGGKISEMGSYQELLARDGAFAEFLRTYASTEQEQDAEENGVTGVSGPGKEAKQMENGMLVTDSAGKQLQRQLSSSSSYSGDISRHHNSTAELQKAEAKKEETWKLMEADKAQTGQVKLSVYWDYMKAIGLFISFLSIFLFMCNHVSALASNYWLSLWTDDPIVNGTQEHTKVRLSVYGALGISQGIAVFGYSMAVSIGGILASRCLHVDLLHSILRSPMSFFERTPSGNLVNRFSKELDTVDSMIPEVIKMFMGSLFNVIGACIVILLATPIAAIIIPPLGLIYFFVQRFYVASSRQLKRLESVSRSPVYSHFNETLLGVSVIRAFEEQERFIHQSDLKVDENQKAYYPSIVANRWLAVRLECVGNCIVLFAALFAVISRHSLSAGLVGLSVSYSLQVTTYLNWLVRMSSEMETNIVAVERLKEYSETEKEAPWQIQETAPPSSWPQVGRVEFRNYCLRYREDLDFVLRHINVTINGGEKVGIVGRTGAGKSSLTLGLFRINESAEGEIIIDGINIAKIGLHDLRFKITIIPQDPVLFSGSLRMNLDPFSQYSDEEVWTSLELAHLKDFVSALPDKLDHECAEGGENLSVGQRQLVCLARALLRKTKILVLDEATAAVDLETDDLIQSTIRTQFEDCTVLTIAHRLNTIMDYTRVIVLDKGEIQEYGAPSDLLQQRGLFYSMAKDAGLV
How it was run: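 KB or KBvin cells pretreated 1 h with compound or DMSO, then Fluo-3 AM (fluorogenic MRP substrate) added for 2 h; intracellular Fluo-3 retention judged by fluorescence microscopy.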

[14] = Potentiation of vincristine-mediated cytotoxicity against human KBVIN cells assessed as reduction in vincristine IC50 at 10 uM after 72 hrs by SRB method relative to verapamil; format: functional; how it was run: as §1

Row | SMILES | viability at 10 ug/ml [1] [%] | viability at 72 h, 10 µM [2] [%] | viability at 10 ug/ml [3] [%] | viability at 10 ug/ml [4] [%] | viability at 72 h, 10 µM [5] [%] | viability at 10 ug/ml [6] [%] | viability at 10 µM [7] [%] | viability at 10 µM [8] [%] | Flu intensity [9] | fold change (FC) [10] | fold change (FC) [11] | fold change (FC) [12] | inhibition (INH) [13] | fold change (FC) [14]
1 | COc1cc(C(O)COC(=O)C2CCCCC2)cc(OC)c1OC (stereo not given) | > 80 | 98.9 | > 80 | > 80 | 110 | > 80 | 96.7 | 103 |  |  |  |  |  | 
2 | COc1cc(C(=O)OCC(O)c2cc(OC)c(OC)c(OC)c2I)cc(OC)c1OC (stereo not given) | > 80 | 77 | > 80 | > 80 | 83.3 | > 80 | 75.7 | 0 | 226 | 798 | 51 | 164 |  | 
3 | C/C=C/C(=O)OCC(OC(=O)CCCCCCCCCCC)c1cc(OC)c(OC)c(OC)c1 (stereo not given) | 76.2 | 91.1 | 41.1 | 41.9 | 79.9 | 51.1 | 83.9 | 44 |  |  |  |  |  | 
4 | COc1ccc(/C=C/C(=O)OCC(OC(=O)/C=C/c2ccccc2)c2cc(OC)c(OC)c(OC)c2I)cc1OC (stereo not given) | > 80 | 85.9 | > 80 | > 80 | 95.3 | > 80 | 76.5 | 0 | 414 | 620 | 23 | 166 |  | 
5 | COc1cc(C(COC(C)=O)OC(C)=O)cc(OC)c1OC (stereo not given) | > 80 | 98 | > 80 | > 80 | 91.5 | > 80 | 96 | 92 |  |  |  |  |  | 
6 | COc1cc(C(O)CO)c(I)c(OC)c1OC (stereo not given) | > 80 | 95.1 | > 80 | > 80 | 90 | > 80 | 97 | 91.8 |  |  |  |  |  | 
7 | COc1cc(C(=O)OCC(O[Si](C)(C)C(C)(C)C)c2cc(OC)c(OC)c(OC)c2)cc(OC)c1OC (stereo not given) | > 80 | 83.9 | > 80 | > 80 | 74.3 | > 80 | 70.3 | 12.3 | 184 | 1684 | 79 | 216 | Active | 
8 | C/C=C/C=C/C(=O)OCC(OC(=O)/C=C/C=C/C)c1cc(OC)c(OC)c(OC)c1 (stereo not given) | 74.7 | 91.2 | 50.1 | 40.8 | 81.5 | 49.6 | 76.8 | 31.3 |  |  |  |  |  | 
9 | COc1cc(C(=O)OCC(O[Si](C)(C)C(C)(C)C)c2cc(OC)c(OC)c(OC)c2I)cc(OC)c1OC (stereo not given) | 26.1 | 64.2 | 36.7 | 0 | 41 | 37 | 58 | 19.6 |  |  |  |  |  | 
10 | COc1ccc(CCN(C)CCCC(C#N)(c2ccc(OC)c(OC)c2)C(C)C)cc1OC (stereo not given) [VERAPAMIL] |  |  |  |  |  |  |  |  |  | 97 | 6 | 72 |  | 
11 | COc1cc(C(=O)OCC(OC(=O)c2cc(OC)c(OC)c(OC)c2)c2cc(OC)c(OC)c(OC)c2I)cc(OC)c1OC (stereo not given) | 75.4 | 84.2 | 47 | 46.6 | 87.1 | 56.2 | 73.7 | 0 | 456 | 2285 | 156 | 141 | Not Active | 340
12 | COc1cc(C(O)CO)cc(OC)c1OC (stereo not given) | > 80 | 101 | > 80 | > 80 | 92.4 | > 80 | 96.8 | 99 |  |  |  |  |  | 

From ChEMBL document CHEMBL2203070, “1-(3,4,5-Trimethoxyphenyl)ethane-1,2-diyl esters, a novel compound class with potent chemoreversal activity” (Bioorg Med Chem Lett, 2012)
